Source: ChEMBL document CHEMBL4392872, “Phomanolides C-F from a Phoma sp.: Meroterpenoids Generated via Hetero-Diels-Alder Reactions” (J Nat Prod, 2019)
Calls of active or inactive are those of the source. The calls are words filed in the database; no cut-off is given here.

Assays:
Type in all cases: functional, cell-based
U-251 [1] = experiment: Cytotoxicity against human U251 cells at 50 uM measured after 48 hrs by MTS assay
HeLa [2] = experiment: Cytotoxicity against human HeLa cells at 50 uM measured after 48 hrs by MTS assay
H4 [3] = experiment: Cytotoxicity against human H4 cells at 50 uM measured after 48 hrs by MTS assay
SH-SY5Y [4] = experiment: Cytotoxicity against human SH-SY5Y cells at 50 uM measured after 48 hrs by MTS assay
MCF7 [5] = experiment: Cytotoxicity against human MCF7 cells at 50 uM measured after 48 hrs by MTS assay
H4 [6] = experiment: Cytotoxicity against human H4 cells measured after 48 hrs by MTS assay; details: H4, 48 h
Outline: (§1)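 Cells seeded at 1.0 × 10^4 per well and allowed to attach overnight. Medium then replaced with medium holding the test compound, positive control cisplatin, or 0.1% DMSO vehicle. Incubated 48 h at 37 °C, 5% CO2. MTS added and incubated 90 min at 37 °C in the dark, then OD read at 490 nm. Triplicate wells per concentration; each test run three times.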

U-251 [7] = experiment: Cytotoxicity against human U251 cells measured after 48 hrs by MTS assay; details: U-251, 48 h; outline: as §1
SH-SY5Y [8] = experiment: Cytotoxicity against human SH-SY5Y cells measured after 48 hrs by MTS assay; outline: as §1
MCF7 [9] = experiment: Cytotoxicity against human MCF7 cells measured after 48 hrs by MTS assay; details: MCF7, 48 h; outline: as §1
HeLa [10] = experiment: Cytotoxicity against human HeLa cells measured after 48 hrs by MTS assay; outline: as §1

SMILES	Activity (U-251 [1])	Activity (HeLa [2])	Activity (H4 [3])	Activity (SH-SY5Y [4])	Activity (MCF7 [5])	IC50 (H4 [6])	IC50 (U-251 [7])	IC50 (SH-SY5Y [8])	IC50 (MCF7 [9])	IC50 (HeLa [10])
CC1=CC(=O)O[C@@]23CC(=O)O[C@@]12C[C@H]1C[C@H](O)/C(C)=C\CC(C)(C)/C=C/C[C@]1(C)O3	inactive	inactive	inactive	inactive	inactive					
CC1=CC(=O)O[C@@]23CC(=O)O[C@@]12C[C@H]1C[C@H](O)[C@@]2(C)Oc4cc(O)cc(C)c4C[C@H]2CC(C)(C)/C=C/C[C@]1(C)O3	inactive	inactive	inactive	inactive	inactive					
CC1=CC(=O)O[C@@]23CC(=O)O[C@@]12C[C@H]1C[C@H](O)[C@@]2(C)Oc4cc(O)c(=O)cc(C)c4C[C@H]2CC(C)(C)/C=C/C[C@]1(C)O3						44.6 µM	38.8 µM	132 µM	68.4 µM	
Cc1cc(O)cc2c1C[C@H]1CC(C)(C)/C=C/C[C@]3(C)OC4=CC(=O)O[C@]5(C)CC(=O)O[C@]45C[C@H]3C[C@H](O)[C@@]1(C)O2								83.5 µM		50 µM
